Key:
Format in all cases: cell-based
[1] = molecular target: Histone-lysine N-methyltransferase EZH2 (Mus musculus) (UniProt Q61188); assay: Inhibition of EZH2 in mouse B16-F1 migrating cells assessed as fold change in H3K27me3-independent regulated Fam214b-mRNA expression at 3 uM measured by […] analysis relative to control cells
Procedure, shortened: (§1)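 Confluent B16-F1 cells on fibronectin-coated plates were scratched at multiple sites, washed once with DMEM and left to migrate 3 h in growth medium (37 °C, 7% CO2); unscratched cells served as control. GSK343 (3 µM) was added 3 h before lysis. Poly A mRNA was sequenced (RNA-seq), with 5 replicates for untreated and 3 for treated cells. Differential expression was called by linear model with batch correction, at FDR <0.05 and fold change ≥1.3.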

[2] = molecular target: Histone-lysine N-methyltransferase EZH2 (Mus musculus) (UniProt Q61188); assay: Inhibition of EZH2 in mouse B16-F1 migrating cells assessed as fold change in H3K27me3-buffered regulated A130010J15Rik-mRNA expression at 3 uM measured by […] analysis relative to control cells
Procedure, shortened: (§2)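 Confluent B16-F1 cells on fibronectin-coated plates, cultured at 37 °C and 7% CO2, were scratched at multiple sites to induce migration. They were then held 3 h in growth medium containing 3 µM GSK343, with the inhibitor added 3 h before lysis. Unscratched cells served as controls. Poly A mRNA was analysed by RNA-seq (n=3 GSK343, n=5 controls). Linear models removed batch effects, and buffered genes were those altered only under GSK343 (FDR <0.05, fold change >1.3).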

[3] = molecular target: Histone-lysine N-methyltransferase EZH2 (Mus musculus) (UniProt Q61188); assay: Inhibition of EZH2 in mouse B16-F1 migrating cells assessed as fold change in H3K27me3-buffered regulated Stk10-mRNA expression at 3 uM measured by […] analysis relative to control cells; procedure, shortened: as §1
[4] = molecular target: Histone-lysine N-methyltransferase EZH2 (Mus musculus) (UniProt Q61188); assay: Inhibition of EZH2 in mouse B16-F1 migrating cells assessed as fold change in H3K27me3-dependent regulated Ccno-mRNA expression at 3 uM measured by […] analysis relative to control cells; procedure, shortened: as §1
[5] = molecular target: Histone-lysine N-methyltransferase EZH2 (Mus musculus) (UniProt Q61188); assay: Inhibition of EZH2 in mouse B16-F1 migrating cells assessed as fold change in H3K27me3-buffered regulated 1810058I24Rik-mRNA expression at 3 uM measured by […] analysis relative to control cells; procedure, shortened: as §2
[6] = molecular target: Histone-lysine N-methyltransferase EZH2 (Mus musculus) (UniProt Q61188); assay: Inhibition of EZH2 in mouse B16-F1 migrating cells assessed as fold change in H3K27me3-buffered regulated Gabre-mRNA expression at 3 uM measured by […] analysis relative to control cells; procedure, shortened: as §2
[7] = molecular target: Histone-lysine N-methyltransferase EZH2 (Mus musculus) (UniProt Q61188); assay: Inhibition of EZH2 in mouse B16-F1 migrating cells assessed as fold change in H3K27me3-buffered regulated Rev3l-mRNA expression at 3 uM measured by […] analysis relative to control cells; procedure, shortened: as §2
[8] = molecular target: Histone-lysine N-methyltransferase EZH2 (Mus musculus) (UniProt Q61188); assay: Inhibition of EZH2 in mouse B16-F1 migrating cells assessed as fold change in H3K27me3-independent regulated Aldoc-mRNA expression at 3 uM measured by […] analysis relative to control cells; procedure, shortened: as §1
[9] = molecular target: Histone-lysine N-methyltransferase EZH2 (Mus musculus) (UniProt Q61188); assay: Inhibition of EZH2 in mouse B16-F1 migrating cells assessed as fold change in H3K27me3-buffered regulated Gatd1-mRNA expression at 3 uM measured by […] analysis relative to control cells; procedure, shortened: as §2
[10] = molecular target: Histone-lysine N-methyltransferase EZH2 (Mus musculus) (UniProt Q61188); assay: Inhibition of EZH2 in mouse B16-F1 migrating cells assessed as fold change in H3K27me3-buffered regulated Edrf1-mRNA expression at 3 uM measured by […] analysis relative to control cells; procedure, shortened: as §2
[11] = molecular target: Histone-lysine N-methyltransferase EZH2 (Mus musculus) (UniProt Q61188); assay: Inhibition of EZH2 in mouse B16-F1 migrating cells assessed as fold change in H3K27me3-buffered regulated Tet2-mRNA expression at 3 uM measured by […] analysis relative to control cells; procedure, shortened: as §1
[12] = molecular target: Histone-lysine N-methyltransferase EZH2 (Mus musculus) (UniProt Q61188); assay: Inhibition of EZH2 in mouse B16-F1 migrating cells assessed as fold change in H3K27me3-buffered regulated Map3k20-mRNA expression at 3 uM measured by […] analysis relative to control cells; procedure, shortened: as §2
[13] = molecular target: Histone-lysine N-methyltransferase EZH2 (Mus musculus) (UniProt Q61188); assay: Inhibition of EZH2 in mouse B16-F1 migrating cells assessed as fold change in H3K27me3-buffered regulated Sltm-mRNA expression at 3 uM measured by […] analysis relative to control cells; procedure, shortened: as §1
[14] = molecular target: T1, RNA polymerase II (Mus musculus) (UniProt P08775+Q8CFI7+P97760+A0A3Q4L2S8+Q80UW8+P61219+P62488+Q923G2+P60898+O08740+Q63871+P62876); assay: Inhibition of RNA polymerase II in mouse B16-F1 migrating cells assessed as fold change in Kif18a-RNA stability at 0.1 mM measured by ChIP-seq analysis relative to control cells
[15] = molecular target: T1, RNA polymerase II (Mus musculus); assay: Inhibition of RNA polymerase II in mouse B16-F1 migrating cells assessed as fold change in Abi1-RNA stability at 0.1 mM measured by […] analysis relative to control cells
[16] = molecular target: T1, RNA polymerase II (Mus musculus); assay: Inhibition of RNA polymerase II in mouse B16-F1 migrating cells assessed as fold change in Phf20l1-RNA stability at 0.1 mM measured by […] analysis relative to control cells
[17] = molecular target: T1, RNA polymerase II (Mus musculus); assay: Inhibition of RNA polymerase II in mouse B16-F1 migrating cells assessed as fold change in Eri3-RNA stability at 0.1 mM measured by ChIP-seq analysis relative to control cells
[18] = molecular target: T1, RNA polymerase II (Mus musculus); assay: Inhibition of RNA polymerase II in mouse B16-F1 migrating cells assessed as fold change in Yes1-RNA stability at 0.1 mM measured by […] analysis relative to control cells
[19] = molecular target: T1, RNA polymerase II (Mus musculus); assay: Inhibition of RNA polymerase II in mouse B16-F1 migrating cells assessed as fold change in Trpv2-RNA stability at 0.1 mM measured by […] analysis relative to control cells
[20] = molecular target: T1, RNA polymerase II (Mus musculus); assay: Inhibition of RNA polymerase II in mouse B16-F1 migrating cells assessed as fold change in Fxr1-RNA stability at 0.1 mM measured by ChIP-seq analysis relative to control cells
[21] = molecular target: T1, RNA polymerase II (Mus musculus); assay: Inhibition of RNA polymerase II in mouse B16-F1 migrating cells assessed as fold change in Grhpr-RNA stability at 0.1 mM measured by ChIP-seq analysis relative to control cells
[22] = molecular target: T1, RNA polymerase II (Mus musculus); assay: Inhibition of RNA polymerase II in mouse B16-F1 migrating cells assessed as fold change in Nae1-RNA stability at 0.1 mM measured by ChIP-seq analysis relative to control cells
[23] = molecular target: T1, RNA polymerase II (Mus musculus); assay: Inhibition of RNA polymerase II in mouse B16-F1 migrating cells assessed as fold change in Rest-RNA stability at 0.1 mM measured by […] analysis relative to control cells
[24] = molecular target: T1, RNA polymerase II (Mus musculus); assay: Inhibition of RNA polymerase II in mouse B16-F1 migrating cells assessed as fold change in Otud6b-RNA stability at 0.1 mM measured by […] analysis relative to control cells
[25] = molecular target: T1, RNA polymerase II (Mus musculus); assay: Inhibition of RNA polymerase II in mouse B16-F1 migrating cells assessed as fold change in Gtf3c4-RNA stability at 0.1 mM measured by ChIP-seq analysis relative to control cells
[26] = molecular target: T1, RNA polymerase II (Mus musculus); assay: Inhibition of RNA polymerase II in mouse B16-F1 migrating cells assessed as fold change in Sh3bgrl3-RNA stability at 0.1 mM measured by […] analysis relative to control cells

Histone-lysine N-methyltransferase EZH2 (Mus musculus), sequence (Q61188 whole entry): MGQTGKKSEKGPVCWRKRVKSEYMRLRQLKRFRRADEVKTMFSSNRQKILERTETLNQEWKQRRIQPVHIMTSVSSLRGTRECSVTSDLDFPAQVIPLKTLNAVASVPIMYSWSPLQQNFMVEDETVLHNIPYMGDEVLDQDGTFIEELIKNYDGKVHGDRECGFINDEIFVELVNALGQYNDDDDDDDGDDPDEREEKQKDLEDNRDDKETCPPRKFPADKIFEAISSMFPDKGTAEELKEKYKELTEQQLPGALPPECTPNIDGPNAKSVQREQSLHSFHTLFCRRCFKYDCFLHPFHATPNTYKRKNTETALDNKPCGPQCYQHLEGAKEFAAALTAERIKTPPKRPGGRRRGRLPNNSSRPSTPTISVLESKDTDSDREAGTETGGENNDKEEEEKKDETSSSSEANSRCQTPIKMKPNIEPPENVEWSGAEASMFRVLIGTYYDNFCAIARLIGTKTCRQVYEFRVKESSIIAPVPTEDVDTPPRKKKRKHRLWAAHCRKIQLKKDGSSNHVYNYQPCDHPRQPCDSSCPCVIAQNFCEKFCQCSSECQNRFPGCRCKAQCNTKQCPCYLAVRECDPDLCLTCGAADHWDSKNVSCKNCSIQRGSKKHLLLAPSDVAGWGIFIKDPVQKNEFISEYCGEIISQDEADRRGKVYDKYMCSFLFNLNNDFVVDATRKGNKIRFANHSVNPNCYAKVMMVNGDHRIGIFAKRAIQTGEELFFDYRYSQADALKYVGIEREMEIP

## CCCc1cc(C)[nH]c(=O)c1CNC(=O)c1cc(-c2ccnc(N3CCN(C)CC3)c2)cc2c1cnn2C(C)C
[1]
  log2FC: 0.53
[2]
  log2FC: -0.42
[3]
  log2FC: -0.44
[4]
  log2FC: 1.02
[5]
  log2FC: 0.47
[6]
  log2FC: -0.84
[7]
  log2FC: -0.47
[8]
  log2FC: 0.69
[9]
  log2FC: -0.43
[10]
  log2FC: -0.41
[11]
  log2FC: -0.48
[12]
  log2FC: -0.41
[13]
  log2FC: -0.45

## OC[C@H]1O[C@@H](n2cnc3cc(Cl)c(Cl)cc32)[C@H](O)[C@@H]1O
[14]
  log2FC: -1.13
[15]
  log2FC: -0.62
[16]
  log2FC: -0.65
[17]
  log2FC: 0.38
[18]
  log2FC: -0.83
[19]
  log2FC: 0.41
[20]
  log2FC: -0.67
[21]
  log2FC: 1.02
[22]
  log2FC: -0.43
[23]
  log2FC: -0.79
[24]
  log2FC: -0.6
[25]
  log2FC: -0.54
[26]
  log2FC: 0.55
